Activity data for 17 compounds are collected here from ChEMBL document CHEMBL2034911, “Carbazole alkaloids from the stems of Clausena lansium” (J Nat Prod, 2012).

What all share (type): functional, cell-based
Experiment [1] has as its system PC-12. Kind of experiment: Neuroprotective activity in rat PC12 cells assessed as inhibition of amyloid beta(25 to 35)-induced cell death at 10 uM incubated 48 hrs […] by MTT assay. The method in brief:
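PC12 cells were grown in DMEM with 5% FBS and 5% equine serum and seeded at 5000 cells/well for 24 h. Basic medium with 15 μM Aβ25−35 was applied for 48 h, with compound (DMSO stock, >1000-fold dilution) co-added, in triplicate. Viability was measured by MTT (4 h), formazan dissolved in DMSO, and absorbance read at 570 nm. ANOVA/Newman–Keuls.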
In general terms: Tetrazolium assays rely on reduction of a dye to a coloured formazan, in cell work by metabolically active cells.

The subject of experiment [2] is PC-12. Kind of experiment: Neuroprotective activity in rat PC12 cells assessed as inhibition of SNP-induced cell death at 10 uM incubated 24 hrs post SNP-challenge for 24 hrs by MTT assay. The method in brief: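 PC12 cells were grown in DMEM with 5% FBS and 5% equine serum and seeded at 5000 cells/well for 24 h. Medium was switched to basic medium with 350 μM SNP for 24 h, with compound (DMSO stock, >1000-fold dilution) added at the same time, in triplicate. MTT was added for 4 h, formazan dissolved in DMSO, and A570 read. ANOVA with Newman–Keuls post hoc test.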

The subject of experiment [3] is PC-12. The experiment can be described thus: Neuroprotective activity in rat PC12 cells assessed as inhibition of serum starvation-induced cell death after 24 hrs by MTT assay. An outline of the steps: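 Serum-withdrawal model: PC12 cells (5000/well) were pre-grown 24 h in DMEM with 5% FBS and 5% equine serum, then moved to plain DMEM. Compound (DMSO stock, >1000-fold dilution) was added at the same time, in triplicate, and cells were incubated 24 h at 37 °C, 5% CO2. MTT was added for 4 h, formazan dissolved in DMSO, and A570 read. ANOVA with Newman–Keuls test.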

Activity calls are given as the source filed them. No cut-off for these calls is given here.

Regarding `COc1cc(C=O)cc2c1[nH]c1ccccc12`, the result in the experiment on PC-12 [1] and in the experiment with PC-12 [2] was Active. In the experiment with PC-12 [3], the result was inactive.
Take `COc1ccc2[nH]c3ccc(C=O)cc3c2c1`: the outcome in the experiment on PC-12 [1], in the experiment on PC-12 [2] and in the experiment with PC-12 [3] was inactive.
On to `COC(=O)c1ccc2[nH]c3ccc(OC)cc3c2c1`, for which the outcome in the experiment on PC-12 [1] and with PC-12 [3] was inactive. The result in the experiment with PC-12 [2] was Active.
As for `COc1c2c(cc3c1[nH]c1ccccc13)[C@H]1O[C@@H]([C@H]2O)C(C)(C)O1`, the outcome in the experiment on PC-12 [1], in the experiment with PC-12 [2] and in the experiment with PC-12 [3] was inactive.
With `CC(C)=CCc1c(C=O)cc2c([nH]c3ccccc32)c1O`, the result in the experiment on PC-12 [1] was Active. Besides, the result with PC-12 [2] and in the experiment with PC-12 [3] was inactive.
Take `COc1c2c(cc3c1[nH]c1ccccc13)C(=O)O[C@@H]2[C@H](O)C(C)(C)O`: the outcome in the experiment on PC-12 [1], with PC-12 [2] and in the experiment with PC-12 [3] was inactive.
With `COc1ccc2[nH]c3c(O)cc(C=O)cc3c2c1`, the result in the experiment on PC-12 [1] and in the experiment on PC-12 [3] was inactive. In the experiment with PC-12 [2], the outcome was Active.
Consider `COc1c2c(cc3c1[nH]c1ccccc13)C(=O)C[C@@H]2O`, for which the outcome in the experiment on PC-12 [1], in the experiment with PC-12 [2] and in the experiment with PC-12 [3] was inactive.
Consider `COc1ccc2[nH]c3c4c(c(C=O)cc3c2c1)OC(C)(C)C=C4`, for which the result in the experiment with PC-12 [1] and in the experiment with PC-12 [3] was inactive. Further, in the experiment on PC-12 [2], the result was Active.
Take `COc1c2c(cc3c1[nH]c1ccccc13)[C@H]1O[C@@H](C2)C(C)(C)O1`: the outcome in the experiment with PC-12 [1] and in the experiment with PC-12 [2] was Active. For the same compound, the outcome with PC-12 [3] was inactive.
On to `COc1c2c(cc3c1[nH]c1ccccc13)C(=O)O[C@H](C(C)(C)O)[C@H]2O`, for which the outcome in the experiment with PC-12 [1], in the experiment with PC-12 [2] and in the experiment on PC-12 [3] was inactive.
For the compound `O=Cc1ccc2[nH]c3ccccc3c2c1`, the outcome with PC-12 [1], in the experiment on PC-12 [2] and with PC-12 [3] was inactive.
On to `COc1cc2c(cc1O)[nH]c1c(CC=C(C)C)c(O)c(C=O)cc12`, for which the result with PC-12 [1] was Active. The outcome in the experiment with PC-12 [2] and with PC-12 [3] was inactive.
For the compound `CC(C)=CCc1c(C=O)cc(O)c2[nH]c3ccccc3c12`, the outcome with PC-12 [1], in the experiment on PC-12 [2] and in the experiment with PC-12 [3] was inactive.
On to `COc1c2c(cc3c1[nH]c1ccccc13)C(=O)C(=C(C)C)C2`, for which the outcome with PC-12 [1], in the experiment with PC-12 [2] and with PC-12 [3] was inactive.
For the compound `COc1cc2c(cc1O)[nH]c1cc(O)c(C=O)cc12`, the result in the experiment with PC-12 [1] and with PC-12 [2] was Active. For the same compound, the result with PC-12 [3] was inactive.
For the compound `COc1ccc2[nH]c3cc(OC)c(C=O)cc3c2c1`, the outcome in the experiment on PC-12 [1], in the experiment on PC-12 [2] and in the experiment on PC-12 [3] was inactive.
